Assay results reported in ChEMBL document CHEMBL4033653, “Effect of 1,2,3-triazole salts, non-classical bioisosteres of miltefosine, on Leishmania amazonensis” (Bioorg Med Chem, 2017).
Calls of active or inactive are those of the source. No cut-off for these calls is given here.

Legend:
Leishmania amazonensis [1] = test: Antileishmanial activity against Leishmania amazonensis IFLA/BR/1967/PH8 promastigotes after 72 hrs by MTT assay; type: functional
Peritoneal macrophage = test: (§1) Cytotoxicity against mouse peritoneal macrophages after 72 hrs by MTT assay; type: cell-based; conditions: peritoneal macrophage, 72 h
Leishmania amazonensis [2] = test: Antileishmanial activity against Leishmania amazonensis IFLA/BR/1967/PH8 promastigotes at 2.5 to 20 uM incubated for 72 hrs followed by compound washout measured after 72 hrs by Neubauer chamber method; type: functional
Outline: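 WT promastigotes exposed 72 h at 25 °C and counted; centrifuged, washed twice in PBS, adjusted to 10x10^6 cells/mL in drug-free Warren's medium + 10% serum; after 72 h at 25 °C viable cells counted in Neubauer chamber; three independent experiments in duplicate.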

Leishmania amazonensis [3] = test: Induction of lipid inclusions in Leishmania amazonensis IFLA/BR/1967/PH8 promastigotes at 5 uM after 24 hrs by Nile Red satining-based spectrofluorometric analysis; type: functional
Outline: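 WT exponential-phase promastigotes (1x10^7 cells/mL) cultured 24 h at 25 °C, stained with Nile Red, fluorescence read spectrofluorometrically versus untreated; three experiments in triplicate.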

Leishmania amazonensis [4] = test: Induction of lipid inclusions in Leishmania amazonensis IFLA/BR/1967/PH8 promastigotes at 2.5 uM after 24 hrs by Nile Red satining-based spectrofluorometric analysis; type: functional
Outline: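 WT (PH8) promastigotes at 1x10^7 cells/mL in exponential phase, cultured 24 h at 25 °C with or without 2.5–20.0 µM. Parasites incubated with Nile Red, then fluorescence measured spectrofluorometrically. Reported as arbitrary fluorescence units versus untreated parasites, mean of three experiments run in triplicate.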

Leishmania amazonensis [5] = test: Induction of plasma membrane permeability in Leishmania amazonensis IFLA/BR/1967/PH8 promastigotes form assessed as increase in fluorescence intensity at 20 uM after 24 hrs by PI staining-based spectrofluorometric analysis; type: functional
Outline: (§2)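 Exponential WT promastigotes (1x10^7 cells/mL) treated 24 h at 25 °C; washed, PI 1.0 µg/mL 15 min dark at room temperature; fluorescence 540/600 nm as % increase over untreated; heat-killed cells (65 °C, 10 min) as positive control; three independent experiments.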

Leishmania amazonensis [6] = test: Induction of plasma membrane permeability in Leishmania amazonensis IFLA/BR/1967/PH8 promastigotes form assessed as increase in fluorescence intensity at 2.5 to 10 uM after 24 hrs by PI staining-based spectrofluorometric analysis; type: functional; outline: as §2
Leishmania amazonensis [7] = test: Induction of morphological changes in Leishmania amazonensis IFLA/BR/1967/PH8 promastigotes assessed as altered parasite shape at 2.5 to 20 uM after 24 hrs by Giemsa staining-based microscopic analysis; type: functional
Outline: (§3)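 Exponential-phase promastigotes (1x10^7 cells/mL) treated 24 h at 25 °C; harvested, resuspended in PBS, smeared, ethanol-fixed, Giemsa-stained and examined by light microscopy.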

Leishmania amazonensis [8] = test: Induction of morphological changes in Leishmania amazonensis IFLA/BR/1967/PH8 promastigotes assessed as parasite size reduction at 2.5 to 20 uM after 24 hrs by Giemsa staining-based microscopic analysis; type: functional; outline: as §3
Leishmania amazonensis [9] = test: Induction of morphological changes in Leishmania amazonensis IFLA/BR/1967/PH8 promastigotes assessed as rounded cell body at 2.5 to 20 uM after 24 hrs by Giemsa staining-based microscopic analysis; type: functional; outline: as §3
Leishmania amazonensis [10] = test: Induction of DNA damage in Leishmania amazonensis IFLA/BR/1967/PH8 promastigotes at 5 to 10 uM after 24 hrs by TUNEL assay; type: functional
Outline: (§4)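 Exponential-phase WT promastigotes (1x10^7 cells/mL) cultured 24 h at 25 °C; DNA fragmentation detected by TUNEL with DAPI counterstain, fluorescence microscopy at 100X.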

Leishmania amazonensis [11] = test: Induction of autophagy in Leishmania amazonensis IFLA/BR/1967/PH8 promastigotes at 2.5 to 10 uM after 24 hrs by MDC staining-based fluorometric analysis; type: functional
Outline: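 Exponential WT promastigotes (1x10^7 cells/mL) treated 24 h at 25 °C; washed, adjusted to 10x10^6 cells/mL, 100 µM monodansylcadaverine 1 h dark at 25 °C; fluorescence 335/460 nm versus untreated; three independent experiments.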

Leishmania amazonensis [12] = test: Antileishmanial activity against Leishmania amazonensis WHOM/BR/75/Josefa promastigotes transfected with green fluorescent protein after 72 hrs by MTT assay; type: functional
Leishmania amazonensis [13] = test: Antileishmanial activity against Leishmania amazonensis IFLA/BR/1967/PH8 promastigotes transfected with red fluorescent protein after 72 hrs by MTT assay; type: functional; conditions: IFLA/BR/1967/PH8, 72 h
Leishmania amazonensis [14] = test: Antileishmanial activity against Leishmania amazonensis IFLA/BR/1967/PH8 amastigotes infected in murine macrophages after 72 hrs by fluorometric analysis; type: functional; conditions: IFLA/BR/1967/PH8, 72 h
Leishmania amazonensis [15] = test: Antileishmanial activity against Leishmania amazonensis WHOM/BR/75/Josefa amastigotes transfected with green fluorescent protein infected in murine macrophages after 72 hrs by fluorometric analysis; type: functional
Outline: (§5)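 Infected murine macrophages treated 0.78-100.0 µM for 72 h; fluorescence read at 540/600 nm for RFP parasites (PH8) and 485/528 nm for GFP parasites (Josefa strain); IC50 from three independent experiments in duplicate.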

Leishmania amazonensis [16] = test: Antileishmanial activity against Leishmania amazonensis IFLA/BR/1967/PH8 amastigotes transfected with red fluorescent protein infected in murine macrophages after 72 hrs by fluorometric analysis; type: functional; conditions: IFLA/BR/1967/PH8, 72 h; outline: as §5
[17] = as §1; type: cell-based, Peritoneal macrophage; conditions: peritoneal macrophages
[18] = Selectivity index, ratio of CC50 for mouse peritoneal macrophages to IC50 for Leishmania amazonensis IFLA/BR/1967/PH8 amastigotes
Outline: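 SI = CC50 for mouse peritoneal macrophages / amastigote IC50. […] IC50: WT-infected macrophages treated with 0.78–100.0 µM in sterile water; burden scored by counting amastigotes and infected/uninfected cells in at least 200 macrophages. Three experiments in duplicate.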

[19] = Selectivity index, ratio of CC50 for mouse peritoneal macrophages to IC50 for Leishmania amazonensis WHOM/BR/75/Josefa amastigotes transfected with green fluorescent protein
Outline: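 SI = CC50 for mouse peritoneal macrophages / GFP amastigote IC50. […] IC50: macrophages infected with GFP-expressing Josefa-strain parasites, treated with 0.78–100.0 µM for 72 h; fluorescence read at 485 nm excitation/528 nm emission. Three experiments in duplicate.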

[20] = Selectivity index, ratio of CC50 for mouse peritoneal macrophages to IC50 for Leishmania amazonensis IFLA/BR/1967/PH8 amastigotes transfected with red fluorescent protein
Outline: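 SI = CC50 for mouse peritoneal macrophages / RFP amastigote IC50. […] IC50: macrophages infected with RFP-expressing PH8 parasites, treated with 0.78–100.0 µM for 72 h; fluorescence read at 540 nm excitation/600 nm emission. Three experiments in duplicate.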

Leishmania amazonensis [21] = test: Induction of ROS accumulation in Leishmania amazonensis IFLA/BR/1967/PH8 promastigotes at 22 uM after 72 hrs by H2DCFDA staining-based fluorometric analysis relative to control; type: functional
Outline: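 WT exponential-phase promastigotes treated at 25 °C; adjusted to 2x10^7 cells in PBS, loaded with H2DCFDA 30 min dark at room temperature; fluorescence 485/528 nm versus untreated; three independent experiments.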

Leishmania amazonensis [22] = test: Induction of apoptosis in Leishmania amazonensis IFLA/BR/1967/PH8 promastigotes assessed as early apoptotic population at 44 uM after 24 hrs by Annexin V-FITC/PI staining based flow cytometric analysis (reference value: 5.29%); type: functional
Outline: (§6)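 Exponential-phase WT promastigotes (1x10^7 cells/mL) cultured 24 h at 25 °C; stained annexin V-FITC plus PI, flow cytometry with 10,000 events gated on parasites; quadrant percentages; three independent experiments.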

Leishmania amazonensis [23] = test: Induction of apoptosis in Leishmania amazonensis IFLA/BR/1967/PH8 promastigotes assessed as late apoptotic population at 44 uM after 24 hrs by Annexin V-FITC/PI staining based flow cytometric analysis (reference value: 2.62%); type: functional; outline: as §6
Leishmania amazonensis [24] = test: Induction of apoptosis in Leishmania amazonensis IFLA/BR/1967/PH8 promastigotes assessed as necrotic population at 44 uM after 24 hrs by Annexin V-FITC/PI staining based flow cytometric analysis (reference value: 0.03%); type: functional; outline: as §6
Leishmania amazonensis [25] = test: Induction of DNA damage in Leishmania amazonensis IFLA/BR/1967/PH8 promastigotes at 22 uM after 24 hrs by TUNEL assay; type: functional; outline: as §4
[26] = Leishmania amazonensis, IFLA/BR/1967/PH8, 72 h

`CCCCCCCCCCn1cc(CO)[n+](CCC)n1` [listing 1 of 2 here] gave an IC50 (Leishmania amazonensis [1]; [26]) of 0.73 µM and a CC50 (Peritoneal macrophage) of 4.6 µM.
`CCCCCCCCCCn1cc(CO)[n+](CCC)n1` [listing 2 of 2 here] showed an IC50 (Leishmania amazonensis [1]) of 0.7 µM and a CC50 (Peritoneal macrophage) of 3.9 µM.
With `CCCCn1cc(CO)[n+](C)n1` the IC50 (Leishmania amazonensis [1]; [26]) was > 100 µM.
For `CCCCCCn1cc(CO)[n+](C)n1`, the IC50 (Leishmania amazonensis [1]; [26]) was > 100 µM.
In the case of `CCCCCCCCCCn1cc(CO)[n+](C)n1` [listing 1 of 2 here], the Activity (Leishmania amazonensis [2]) is reported as “Active”, the Activity (Leishmania amazonensis [3]) is reported as “inactive” and the Activity (Leishmania amazonensis [4]) is reported as “inactive”. The Activity (Leishmania amazonensis [5]) was “Active”, the Activity (Leishmania amazonensis [6]) was “inactive” and the Activity (Leishmania amazonensis [7]) was “Active”. The Activity (Leishmania amazonensis [8]) was “Active”, the Activity (Leishmania amazonensis [9]) was “Active” and the Activity (Leishmania amazonensis [10]) was “Active”. For the same compound, the Activity (Leishmania amazonensis [11]) was “inactive”.
With `CCCCCCn1cc(CO)[n+](CCC)n1` the IC50 (Leishmania amazonensis [1]; [26]) was > 100 µM.
`CCCCCCCCCCn1cc(CO)[n+](C)n1` [listing 2 of 2 here] showed an IC50 (Leishmania amazonensis [1]) of 14.3 µM.
Work on `CCCCCCCCCCCCCCCCOP(=O)([O-])OCC[N+](C)(C)C` [MILTEFOSINE] yielded an IC50 (Leishmania amazonensis [1]; [26]) of 22 µM, an IC50 (Leishmania amazonensis [12]) of 13.2 µM and an IC50 (Leishmania amazonensis [13]) of 18.9 µM. It also gave an IC50 (Leishmania amazonensis [14]) of 4.2 µM, an IC50 (Leishmania amazonensis [15]) of 6.6 µM and an IC50 (Leishmania amazonensis [16]) of 12.7 µM. For the same compound, the CC50 at 72 h [17] was 144 µM, the “Ratio CC50/IC50” value [18] was 34.2 and the “Ratio CC50/IC50” value [19] was 21.7. For the same compound, the “Ratio CC50/IC50” value [20] was 11.3, the Activity (Leishmania amazonensis [21]) was 66.7% and the Activity (Leishmania amazonensis [22]) was 53.22%. The Activity (Leishmania amazonensis [23]) was 12.23%, the Activity (Leishmania amazonensis [24]) was 7.15% and the Activity (Leishmania amazonensis [25]) was “Active”.
With `CCCCn1cc(CO)[n+](CCC)n1` the IC50 (Leishmania amazonensis [1]; [26]) was > 100 µM.
